Bioassay records: PubChem, Johns Hopkins Ion Channel Center
The list is not random: actives were taken first. Their share in the collection is about 3.5%.
MrgX1 antagonist: blocks BAM8-22 activation of human MrgX1 receptor | Q96LB2 | MRGX1-HEK293 calcium flux, Fluo-4, BAM8-22 antagonism; stronger effect = lower value | B-score at 10 µM | 1.3% of 310,000 active;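 active = calcium-response B-score plate-corrected more than 3 library SD below zero, starting fluorescence within 5 deviations, no agonist response on first addition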;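 note: peak minus trough fluorescence over baseline after final BAM8-22 challenge near maximal dose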
Target sequence (Q96LB2 whole entry, looked up): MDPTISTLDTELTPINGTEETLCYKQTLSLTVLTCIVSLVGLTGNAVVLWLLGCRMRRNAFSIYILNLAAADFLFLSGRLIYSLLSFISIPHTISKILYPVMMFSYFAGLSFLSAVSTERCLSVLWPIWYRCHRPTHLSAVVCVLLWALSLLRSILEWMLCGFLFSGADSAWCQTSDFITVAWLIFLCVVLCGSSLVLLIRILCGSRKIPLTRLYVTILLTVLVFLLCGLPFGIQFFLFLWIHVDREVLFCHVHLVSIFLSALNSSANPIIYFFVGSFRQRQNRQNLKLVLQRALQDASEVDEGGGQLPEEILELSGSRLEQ
RGS4 pot: potentiators or activators of RGS4; B-score at 10 µM; 0.92% of 310,000 active; HEK293 M3R/inducible RGS4, carbachol calcium flux Fluo4; stronger effect = lower value;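 active = B-score of the integrated calcium signal more than 4 SD below the library mean, with starting fluorescence not abnormally high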;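 note: negative B-score means reduced calcium response which marks RGS4 activation or potentiation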
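System – HEK293 FlpIn-TREx cells, stable M3R, doxycycline-inducible RGS4 · Reagent – ECmax carbachol challenge · Times – compound preincubation 20 min at room temperature before agonist · Technique – Fluo4 fluorescence kinetic imaging of calcium · Measure – B score of integrated Fluo4 ratio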
MrgX1 PAM: human MrgX1 positive allosteric modulation, primary screen; Q96LB2; MrgX1-HEK293, Fluo-4 calcium flux, FDSS; stronger effect = higher value; B-score at 10 µM; 0.63% of 310,000 active; AID 588675;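 active = plate-corrected calcium response at least 3 library SD above typical, normal starting fluorescence, not activating the receptor alone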;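 note: compound read alongside a low EC10 to EC30 dose of BAM8-22 agonist; peak minus trough fluorescence over baseline measured at the second addition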
MrgX1 ag: agonists of human MrgX1 receptor; Q96LB2; MrgX1-HEK293 cells, Fluo-4 calcium fluorescence, agonist mode; stronger effect = higher value; B-score at 10 µM; 0.44% of 310,000 active;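 active = calcium response B-score plate-corrected fluorescence ratio at least 3 library SD, with starting fluorescence B-score inside 5 SD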
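Test system: HEK293 cells stably expressing human MrgX1 receptor; amount: 15,000 cells per well; doses: compound delivered in addition one of three; times: overnight plating before 1 h dye loading; detection: Fluo-4 NW calcium-flux fluorescence, kinetic read; read-out basis: B-scored fluorescence response ratio; controls: positive and negative controls per plate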
RGS4 block: inhibitors of human RGS4. B-score at 10 µM. P49798. HEK293 M3R/RGS4 inducible, Fluo-4 calcium flux; stronger effect = higher value; triggered by carbachol at its EC20. 0.45% of 310,000 active;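 active = B-score, a plate-corrected calcium signal, over three deviations above library mean, with baseline fluorescence within five deviations of library mean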;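 note: RGS4 expression induced by doxycycline in cells with stable M3 receptor; B-score is computed from the integrated fluorescence ratio over baseline after carbachol; higher B-score means a larger calcium signal and so more RGS4 inhibition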
Target sequence (P49798 whole entry, looked up): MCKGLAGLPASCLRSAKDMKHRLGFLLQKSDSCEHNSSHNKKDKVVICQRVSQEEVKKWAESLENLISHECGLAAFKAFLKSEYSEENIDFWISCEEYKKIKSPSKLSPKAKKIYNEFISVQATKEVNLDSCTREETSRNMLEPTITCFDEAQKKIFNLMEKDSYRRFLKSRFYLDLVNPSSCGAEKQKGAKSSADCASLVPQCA
RGS4 inh valid: RGS4 inhibitor validation. shares compounds with RGS4 block. HEK293 M3R/RGS4, carbachol calcium Fluo-4 fluorescence; carbachol added at its EC20; 0 = buffer wells, 100 = carbachol control. calcium response, % at 10 µM. 65% of 1,700 active. AID 492999;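 active = duplicate-averaged calcium response above the buffer-only control mean plus 5 SD of those controls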;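 note: integrated fluorescence ratio F max minus min over baseline F0; higher response in RGS4-induced cells means RGS4 inhibition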
RGS4 uninduced: counter-screen for RGS4 inhibitors: effect in non-induced cells | shares compounds with RGS4 block | HEK293 M3R non-induced, carbachol calcium Fluo-4; submaximal (EC20) carbachol stimulus; buffer wells 0%, carbachol control wells 100% | activity (percent), % at 10 µM | 20% of 1,900 active | AID 493000; call rule not given here;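 note: RGS4 induction absent so cells express M3R without RGS4; higher means more calcium signal and flags a non-specific hit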
RGS4 inh ctr2: second counter-screen for RGS4 inhibitors: non-induced cells without carbachol. shares compounds with RGS4 block. HEK293 M3R/RGS4 non-induced, Fluo-4 calcium, no carbachol; normalised: buffer wells 0%, carbachol wells 100%. calcium response (agonist-mode artifact), % at 10 µM. 22% of 1,900 active. AID 493001;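 active = duplicate-averaged calcium rise in uninduced cells above buffer wells' mean plus 5 SD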
* = called active by the depositor; i = inactive; . = no result shown.

SMILES	MrgX1 antagonist	RGS4 pot	MrgX1 PAM	MrgX1 ag	RGS4 block	RGS4 inh valid	RGS4 uninduced	RGS4 inh ctr2
COC(=O)C1=C(Nc2cc(Cl)cc(Cl)c2)CSC1	i	i	i	i	i	.	.	.
O=S1(=O)CCC(N=Cc2ccc(-c3ccc(Cl)cc3)o2)C1 (stereo not drawn)	i	i	i	i	5.7*	7.5%*	i	i
O=C(NC(C(=O)N/N=C/c1c2ccccc2cc2ccccc12)c1n[nH]c(=O)c2ccccc12)c1ccccc1 (stereo not drawn)	i	i	i	i	i	i	i	128%*
CCOC(=O)c1nc(-c2ccc(OC)c(OC)c2)no1	i	i	i	i	i	.	.	.
C=CCOc1ccccc1CN(C(=O)CCl)c1ccc2c(c1)OCO2	i	i	i	i	i	.	.	.
Cc1cc(NC(=O)C(C)Oc2ccc(Cl)cc2Cl)no1 (stereo not drawn)	i	i	i	i	i	.	.	.
Cc1nc2ccccc2c(=O)n1-c1cccc(NC(=O)c2cccs2)c1	i	i	i	i	i	.	.	.
CCc1cccc(NC2c3ccccc3C(=O)N2c2cccnc2)c1 (stereo not drawn)	i	i	i	i	i	.	.	.
O=C(O)CCc1ccc(-c2ccc(Br)cc2)o1	i	i	i	i	i	.	i	i
Cc1ccc(C(=O)O)cc1NC(=S)NC(=O)c1ccc(-c2ccc(Cl)cc2)o1	i	i	i	i	i	.	i	i
COc1nn(-c2ccccc2)c(=O)c(Cl)c1Cl	i	i	i	i	5*	10%*	i	i
COc1ccc(/C=N/n2cc(-c3ccc(OC)cc3)nc2N)cc1	i	i	i	i	37*	24%*	i	i
O=CC1=C(c2ccccc2)Oc2ccccc2O1	i	i	i	i	10*	19%*	40%*	i
Cc1ccc(S(=O)(=O)N(CC(=O)NCc2ccccc2Cl)C(=O)N2CCN(C)CC2)cc1	i	i	i	i	i	.	.	.
CCCCOP(=O)(OCCCC)C1(NS(=O)(=O)c2ccccc2)C=CC(=O)c2ccccc21 (stereo not drawn)	i	i	i	i	i	.	.	.
CC1(C)Cc2ccccc2-c2nc(NCCCO)[nH]c(=O)c21	i	i	i	i	i	.	.	.
CC1=NN(c2cccc(C(=O)O)c2)C(=O)/C1=C\C=C/c1ccccc1	.	i	.	.	34*	80%*	59%*	i
O=C(Nc1ccc(S(=O)(=O)Nc2cnc3ccccc3n2)cc1)c1ccc(Cl)c([N+](=O)[O-])c1	i	i	17*	i	8.9*	14%*	56%*	i
CC(Nc1nc(N2CCN(S(C)(=O)=O)CC2)nc2ccccc12)c1ccccc1 (stereo not drawn)	i	i	i	i	i	.	.	.
CC(C)[C@H](NC(=O)c1ccco1)C(=O)N(C)Cc1c(F)cccc1Cl	i	i	i	i	i	.	.	.
CC(C)Oc1ccc(S(=O)(=O)N2CCCCC2)cc1NC(=O)C1CSC2(C)CCC(=O)N12 (stereo not drawn)	i	i	i	i	i	.	.	.
O=C(NC(=C(Cl)Cl)S(=O)(=O)c1ccc(Cl)cc1)c1ccccc1	i	i	i	i	i	.	.	.
CCSc1nc(N)c(C#N)c(-c2ccco2)c1C#N	i	i	i	i	6.5*	7.0%*	i	i
CCc1ccc(S(=O)(=O)Nc2ccc(O)c3ccccc23)cc1	i	i	i	i	4.7*	10%*	i	i
Cc1ccc(-c2cc(-c3ccccc3)c(C#N)c(N)n2)o1	i	i	i	i	7.7*	5.5%*	i	i
SMILES	MrgX1 antagonist	RGS4 pot	MrgX1 PAM	MrgX1 ag	RGS4 block	RGS4 inh valid	RGS4 uninduced	RGS4 inh ctr2
Cc1ccc(C(=O)N/C(=C\c2ccc(Br)cc2)c2nc(=S)[nH][nH]2)cc1	i	i	i	i	i	.	i	11%*
COc1ccccc1NC(=O)C1=C(C)Nc2nc(-c3ccc(N(C)C)cc3)nn2C1c1ccncc1 (stereo not drawn)	i	.	i	i	.	.	.	.
CCc1cccc(NC(=O)CCC(=O)N2CCSc3ccccc32)c1	i	i	i	i	i	.	.	.
CCOC(=O)C1=C(C)N(CCCC(=O)NCc2ccc3c(c2)OCO3)C(=O)NC1c1ccc(Br)cc1 (stereo not drawn)	i	.	i	i	.	.	.	.
COc1ccc(Cl)cc1NC(=O)NCc1ccccn1	i	i	i	i	i	.	.	.
O=c1[nH]c(NCCCO)nc2c1C1(CCCC1)Cc1ccccc1-2	i	i	i	i	7.3*	31%*	i	30%*
O=C1c2[nH]nc(-c3ccccc3O)c2C(c2ccc(F)cc2)N1Cc1ccco1 (stereo not drawn)	i	i	i	i	9*	20%*	i	i
COc1cc(C2C3=C(CCCC3=O)Nc3c2c(C)nn3-c2cccc(C)c2)cc(OC)c1O (stereo not drawn)	i	i	i	i	6.3*	14%*	40%*	i
Cc1c(OCC(=O)N[C@@H](CSCc2ccccc2)C(=O)O)ccc2c3c(c(=O)oc12)CCC3	.	i	.	.	4.9*	i	i	i
COc1cccc(/C=C2\SC(=S)N(CCCC(=O)N(CCO)c3ccccc3)C2=O)c1	i	i	i	i	i	.	.	.
COc1ccc(/C=C2\CCCC3C2=NN(C(=O)CSc2ncn[nH]2)C3c2ccc(OC)cc2)cc1 (stereo not drawn)	i	i	i	i	i	.	i	i
CC(C)(C)OC(=O)N1CCC(c2cc(-c3cccs3)n[nH]2)CC1	i	i	i	i	5*	17%*	i	i
O=C(O)c1ccc2c(=O)n3c(nc2c1)/C(=C/c1ccc(Cl)cc1Cl)CC3	i	i	i	i	19*	24%*	i	i
COc1ccc(-c2c(-c3ccc(O)cc3O)n[nH]c2C(F)(F)F)cc1	i	i	i	i	10*	35%*	35%*	20%*
O=C(NCc1n[nH]c(=S)n1-c1ccc(Cl)c(Cl)c1)c1ccc(S(=O)(=O)N2CCOCC2)cc1	i	i	i	i	i	.	.	.
Cc1cc(N(CCO)CCO)ccc1C(c1ccc(N(CCO)CCO)cc1C)c1ccccc1Cl	i	i	i	i	6*	16%*	i	25%*
